# An excerpt weighted towards active compounds, which were near 4.9% of everything screened.
# APP 5'UTR act – APP 5'UTR luciferase reporter activation; SH-SY5Y APP 5'UTR luciferase reporter, luminescence; zero percent = DMSO vehicle wells; activation, % at 2 µM; 190,000 tested, 1% active; AID 1276;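 active = activation above a set limit, based on mean plus 3 SD of controls, cut at about 140% in these data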
# STAT3 blocker – inhibitors of IL-6 induced STAT3 signaling | U3A cells, IL-6 STAT3-luciferase reporter, luminescence; host cell line lacks STAT1 | inhibition, % at 5.5 µM | 190,000 tested, 0.89% active;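 active = inhibition above the mean inhibition across all screened compounds plus 3 SD, cut at about 44% in these data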;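 note: 0% = DMSO only wells and 100% = 100 µM nifuroxazide control wells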
# NF-kB neuron act – raises NF-kB expression in human neuronal cells | 190,000 tested, 1.6% active | fold change at 12.5 µM | NF-kB reporter expression; hits give high values; in the data active = fold change above about 3.3
# STAT1 inh – reduces IFN-gamma driven STAT1 reporter signal. NIH 3T3 STAT1-luciferase reporter, luminescence. inhibition, % at 5.5 µM. 200,000 tested, 0.35% active. AID 920;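 active = inhibition above a set limit, the mean inhibition across all tested compounds plus 3 SD, cut at about 34% in these data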;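 note: 0% = IFN-gamma with DMSO and 100% = IFN-gamma with 300 µM nifuroxazide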
# STAT3 act-1 – STAT3 signaling activation | activation (% of control), % at 5.6 µM | U3A cells, IL-6 STAT3-luciferase reporter, luminescence; 100% = signal with IL-6 EC80 alone | 190,000 tested, 0.91% active;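 active = activation above the screen-wide mean of compound activation plus 3 SD, cut at about 130% in these data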;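 note: 0% = background luminescence of wells with medium and substrate only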
#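 Material: STAT3-luciferase reporter U3A cells; Probe or stimulus: IL-6 (33 ng/mL); Incubation: compound pre-incubation 1 h before IL-6, then 6 h stimulation at 37 °C; Technique: luminescence from STAT3-driven luciferase reporter; Evaluation: % activation versus median of IL-6-stimulated wells; Controls: IL-6-only high control.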
# STAT1 act-1 – activators of IFN-gamma induced STAT1 signaling; NIH 3T3 STAT1-luciferase reporter, luminescence; 100% = IFN-gamma alone, no compound; AID 932; 200,000 tested, 2.6% active; activation (% of control), % at 5.5 µM;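 active = activation above the screen-wide mean activation plus 3 SD, cut at about 130% in these data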;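 note: raw ratio to IFN-gamma control signal so 100% means no change and 0% no light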
# STAT3 act-2 – confirmation of STAT3 signaling activators; potentiation (% of control), % at 5.7 µM; 1,200 tested, 64% active; shares compounds with STAT3 act-1; U3A STAT3-luciferase reporter, IL-6 potentiation, luminescence; U3A cells lack STAT1; 100 means same as IL-6 alone;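 active = percent activation of the STAT3 luciferase reporter above a set limit taken from the earlier primary screen, cut at about 130% in these data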;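 note: 0% = background signal of medium plus substrate and 100% = median of IL-6 with DMSO wells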
# NFkB act STAT3ct – activates NF-kappaB, counter-screen to STAT3 activators | shares compounds with STAT3 act-1 | human cells, NF-kappaB reporter activation | 1,200 tested, 11% active | activation (% of control), % at 5.7 µM; in the data active = activation above about 120%;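 note: reporter induced by TNF-alpha stimulation; 100% = median of stimulated DMSO wells and 0% = no signal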
# STAT1 act-2 – counter-screen for STAT3 activators: STAT1 activation | shares compounds with STAT3 act-1 | NIH 3T3 STAT1-luciferase reporter, IFN-gamma, luminescence | activation (% of control), % at 5.7 µM | 1,200 tested, 13% active;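 active = activation above the solvent-only control well mean plus 3 SD, set per screening run, cut at about 120% in these data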;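 note: 100% = IFN-gamma with DMSO median signal so 100% means no change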
# The depositor's hits bear a star; i = inactive; . = no result shown.
SMILES,APP 5'UTR act,STAT3 blocker,NF-kB neuron act,STAT1 inh,STAT3 act-1,STAT1 act-1,STAT3 act-2,NFkB act STAT3ct,STAT1 act-2
COc1ccc(C2CC3(CC(C)(C)NC(=O)N3)Oc3cc(O)ccc32)cc1 (centres undefined),4.3,-125.2,1.18,-2.2,211.3*,102.1,176.3*,110.0,118.6
CC(=O)NC(Cc1ccccc1C)C(=O)NC1CCN(c2ncccc2[N+](=O)[O-])CC1 (centres undefined),10.3,-2.6,0.96,-1.0,100.9,100.9,.,.,.
Cc1[nH]n(-c2ccccc2)c(=O)c1N=Nc1ccccc1,120.2,-56.3,3.96*,-31.8,148.2*,128.0,175.8*,129.7*,174.1*
c1ccc2c(c1)CCCN2c1nc2ccccc2n2cnnc12,11.5,-64.7,0.58,-6.5,164.4*,105.9,162.7*,110.3,108.8
C[n+]1c2n(c3ccccc31)N=C(c1ccccc1)CS2,2.4,-28.4,0.98,29.8,139.9*,72.2,149.2*,106.4,78.8
Cc1cccc(C)c1NC(=O)CN(C)CC(=O)Nc1cc(Cl)ccc1C#N,-1.4,-39.3,0.92,10.5,138.3*,90.4,125.1,103.0,95.0
Cc1cc(C(=O)OCC(=O)Nc2c(F)cccc2F)c(C)n1-c1ccccc1,56.1,27.4,2.09,0.1,80.9,97.2,.,.,.
COc1ccccc1N=C(C)C1=C(O)CC(c2ccccc2)CC1=O (centres undefined),-91.6,-41.1,3.49*,-1.9,147.8*,101.9,108.2,140.5*,104.7
O=C(NC1CCCCCCC1)c1ccc(CNc2c(N3CCOCC3)c(=O)c2=O)cc1,38.0,-12.5,1.54,-2.6,110.4,103.3,.,.,.
CCC(=O)Nc1ccc(NC(=O)/C=C/c2ccc(Cl)cc2)cc1,2.7,0.4,1.31,-1.3,99.2,101.2,.,.,.
O=C(CSc1nnc2c(Cl)cc(C(F)(F)F)cn12)N(Cc1ccccc1)Cc1ccccc1,25.8,-5.9,0.95,6.1,108.5,94.5,.,.,.
Cc1ccc(-n2nc(C)c3c2OC(N)=C(C#N)C3c2ccoc2)cc1 (centres undefined),2.2,-84.7,0.81,5.6,176.5*,94.9,152.9*,103.7,91.5
CC1=CCC2C(=O)N(CCc3c[nH]c4ccccc34)C(=O)C2C1 (centres undefined),3.5,-48.0,1.36,5.1,142.3*,92.2,127.0,101.5,97.2
Cc1ccsc1/C=C/c1ccc2cccc(O)c2n1,147.8*,-54.9,4.99*,3.0,154.3*,97.2,175.6*,110.0,99.4
CC(Sc1nc2ccccc2[nH]1)C(=O)O (centres undefined),0.4,4.0,0.94,1.7,102.6,98.5,.,.,.
Cn1c(N)c(C(=O)COC(=O)c2ncc(Cl)c(Cl)c2Cl)c(=O)n(C)c1=O,8.3,-8.2,0.75,15.0,108.4,84.8,.,.,.
CCN(CC)C(=O)c1ccccc1NC(=O)CN1C(=O)c2ccccc2C1=O,4.4,9.2,1.04,0.7,96.6,98.1,.,.,.
Cc1c(CN2CCc3c([nH]c4ccccc34)C2CC(C)C)cnn1C (centres undefined),2.7,-42.6,1.26,10.3,138.6*,88.9,143.1*,105.8,101.8
O=C(Nc1ccc2c(c1)nc1n2CCOC1)c1ccco1,47.0,4.9,1.72,-23.2,98.8,121.3,.,.,.
Oc1c(Cl)cc(Cl)cc1/C=C/c1ccc2cccc(O)c2n1,3.6,-12.3,1.27,-1.8,114.5,98.6,.,.,.
COc1cc(/C=N/NC(=O)c2nonc2C)ccc1O,11.1,-8.0,1.02,-33.0,111.2,128.5,.,.,.
Cc1ccc(C(=O)N2CCN(S(=O)(=O)c3ccc(C)cc3)CC2)cc1,33.1,-56.3,0.95,4.6,146.2*,95.6,112.0,103.4,99.2
CCC1(C)Cc2nc3sc(C(=O)O)c(N)c3cc2CO1 (centres undefined),-2.2,-3.1,1.03,-3.3,108.4,104.4,.,.,.
COc1ccc(Br)cc1C(=O)Nc1cccc(C)c1,15.2,-67.4,1.12,1.9,157.0*,98.2,139.0*,106.9,95.2
CS(=O)(=O)c1ccc(Cl)c(NC(=O)Cc2c(F)cccc2Cl)c1,3.8,1.7,0.86,1.0,102.6,97.8,.,.,.
SMILES,APP 5'UTR act,STAT3 blocker,NF-kB neuron act,STAT1 inh,STAT3 act-1,STAT1 act-1,STAT3 act-2,NFkB act STAT3ct,STAT1 act-2
CCCc1cc(=O)n2[nH]c(C)nc2n1,-14.8,-54.4,1.1,-7.9,152.6*,107.3,107.5,102.1,93.0
CC(=O)Nc1c(Cl)n(C(C)=O)c2ccccc12,11.7,-90.6,1.12,9.9,175.0*,90.6,159.3*,102.5,93.6
COc1ccc2nc(SCC(=O)Nc3ccccc3C)[nH]c2c1,14.8,7.8,1.45,-1.1,96.5,101.0,.,.,.
Cc1cc(C)c(C#N)c(SCc2nc3ccccc3[nH]2)n1,147.6*,-87.2,2.9,-18.4,185.4*,116.9,164.9*,109.8,105.1
Cc1nnc(SCC(=O)NCC(=O)Nc2ccc(F)c(F)c2F)n1Cc1ccccc1,9.0,-1.7,1.01,-4.1,102.6,101.4,.,.,.
c1ccc2c(c1)[nH]c1c(N3CCOCC3)ncnc12,4.1,-41.3,0.69,20.5,139.8*,81.3,134.0*,94.1,72.9
Cn1ccnc1Sc1ccc(/C=N/NC(=O)c2ccccc2O)cc1[N+](=O)[O-],5.3,-62.7,1.04,1.9,149.2*,98.3,177.4*,115.7,124.3*
CO/N=C/c1cccn1-c1nccc(N(C)C)c1C#N,1.0,10.7,1.19,2.5,94.4,96.3,.,.,.
Cc1ccccc1N=C1c2ccccc2C(=O)C1[N+](=O)[O-] (centres undefined),6.8,-10.7,0.92,-4.7,113.9,103.1,.,.,.
Cc1noc(C)c1S(=O)(=O)Nc1ccc(C(=O)N2CCc3ccccc3C2)cc1,6.2,4.9,1.1,-4.1,100.4,103.7,.,.,.
Oc1cccc2ccc(/C=C/c3cccs3)nc12,148.1*,-52.7,3.21,0.1,148.1*,100.0,189.3*,121.3*,101.9
Cc1ccc(S(=O)(=O)N2CCOC2CNC(=O)C(=O)NCc2cccnc2)cc1 (centres undefined),7.0,0.0,0.99,-5.2,99.9,104.7,.,.,.
CCOc1ccc(N2C(=O)C3Sc4[nH]c(=O)sc4C(/C=C/c4ccccc4)C3C2=O)cc1 (centres undefined),14.9,-51.1,1.05,-8.7,141.4*,108.0,127.7,111.8,115.3

# Assay outcomes: PubChem, several laboratories
